Measured values reported in ChEMBL document CHEMBL5724801, “EUbOPEN Chemogenomics Library - Multiplex” (2024).
“And” between values parts separate entries of the source, which are not always exact repeats. Equal entries are not always repeated.

Tested on: U2OS
Experiment: Multiplex assay against U2OS
Type: toxicity, cell-based
Conditions: human
In short: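 Imaging took place on a CQ1 microscope at 37°C and 5% CO2 once compound had been added to live cells stained at seeding with Hoechst33342, BioTracker Green Microtubule Cytoskeleton Dye, MitoTracker Red and Annexin V Alexa Fluor 680. CellPathfinder machine-learning gating classed cells as Hoechst high-intensity objects or normal cells, classed normal cells as having healthy, pyknosed or fragmented nuclei, and classed pyknosed cells as mitotic or apoptotic. Tubulin, mitochondrial-mass and membrane-permeability phenotypes are per cents of the healthy-nucleus cells.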

[1] = 12 h, 1 µM, compound concentration 1 uM
[2] = 12 h, 10 µM, compound concentration 10 uM
[3] = 24 h, 1 µM, compound concentration 1 uM
[4] = 24 h, 10 µM, compound concentration 10 uM
[5] = 48 h, 1 µM, compound concentration 1 uM
[6] = 48 h, 10 µM, compound concentration 10 uM

## N#Cc1c(N)nc(SCc2csc(-c3ccc(Cl)cc3)n2)c(C#N)c1-c1ccc(OCCO)cc1 [CAPADENOSON]
[1]
  Population Apoptotic (%): 78% and 80%
  Population Fragmented Nuclei (%): 25% and 18%
  Population Healthy Nuclei (%): 65% and 75%
  Population Hoechst High Intensity Objects (%): 5% and 1%
  Population Membrane Permeable-Phenotype (%): 14% and 5%
  Population Mitochondria Different-Phenotype (%): 4% and 2%
  Population Mitotic Cells (%): 21% and 20%
  Population Normal (%): 94% and 98%
  Population Pyknosed Nuclei (%): 8% and 6%
  Population Tubulin-Different-Phenotype (%): 10% and 1%
  Total Cell Count: 236 and 150
[2]
  Population Apoptotic (%): 64% and 68%
  Population Fragmented Nuclei (%): 35% and 24%
  Population Healthy Nuclei (%): 40% and 56%
  Population Hoechst High Intensity Objects (%): 5% and 0%
  Population Membrane Permeable-Phenotype (%): 70% and 49%
  Population Mitochondria Different-Phenotype (%): 37% and 61%
  Population Mitotic Cells (%): 35% and 31%
  Population Normal (%): 94% and 99%
  Population Pyknosed Nuclei (%): 24% and 18%
  Population Tubulin-Different-Phenotype (%): 65% and 70%
  Total Cell Count: 255 and 102
[3]
  Population Apoptotic (%): 87% and 61%
  Population Fragmented Nuclei (%): 23% and 16%
  Population Healthy Nuclei (%): 64% and 71%
  Population Hoechst High Intensity Objects (%): 3% and 0%
  Population Membrane Permeable-Phenotype (%): 9% and 5%
  Population Mitochondria Different-Phenotype (%): 4% and 2%
  Population Normal (%): 96% and 99%
  Population Pyknosed Nuclei (%): 12%
  Population Tubulin-Different-Phenotype (%): 6% and 2%
  Total Cell Count: 263 and 176
[4]
  Population Apoptotic (%): 71% and 69%
  Population Fragmented Nuclei (%): 36% and 25%
  Population Healthy Nuclei (%): 37% and 49%
  Population Hoechst High Intensity Objects (%): 5% and 2%
  Population Membrane Permeable-Phenotype (%): 47% and 34%
  Population Mitochondria Different-Phenotype (%): 38% and 58%
  Population Mitotic Cells (%): 28% and 30%
  Population Normal (%): 94% and 97%
  Population Pyknosed Nuclei (%): 26% and 24%
  Population Tubulin-Different-Phenotype (%): 47% and 60%
  Total Cell Count: 253 and 95
[5]
  Population Apoptotic (%): 80% and 84%
  Population Fragmented Nuclei (%): 23% and 12%
  Population Healthy Nuclei (%): 67% and 79%
  Population Hoechst High Intensity Objects (%): 3% and 0%
  Population Membrane Permeable-Phenotype (%): 9% and 6%
  Population Mitochondria Different-Phenotype (%): 6% and 3%
  Population Mitotic Cells (%): 20% and 15%
  Population Normal (%): 96% and 99%
  Population Pyknosed Nuclei (%): 8%
  Population Tubulin-Different-Phenotype (%): 6% and 5%
  Total Cell Count: 355 and 220
[6]
  Population Apoptotic (%): 86% and 66%
  Population Fragmented Nuclei (%): 44% and 30%
  Population Healthy Nuclei (%): 30% and 49%
  Population Hoechst High Intensity Objects (%): 5% and 4%
  Population Membrane Permeable-Phenotype (%): 46% and 45%
  Population Mitochondria Different-Phenotype (%): 31% and 45%
  Population Mitotic Cells (%): 13% and 33%
  Population Normal (%): 94% and 95%
  Population Pyknosed Nuclei (%): 25% and 20%
  Population Tubulin-Different-Phenotype (%): 37% and 50%
  Total Cell Count: 285 and 109

## COc1cc(C(=O)N(CCCc2ccccc2)Cc2ccc(CC(=O)O)cc2)cc(OC)c1C
[1]
  Population Apoptotic (%): 95% and 70%
  Population Fragmented Nuclei (%): 29% and 23%
  Population Healthy Nuclei (%): 60% and 65%
  Population Hoechst High Intensity Objects (%): 4%
  Population Membrane Permeable-Phenotype (%): 7% and 8%
  Population Mitochondria Different-Phenotype (%): 4% and 1%
  Population Normal (%): 95%
  Population Pyknosed Nuclei (%): 10% and 11%
  Population Tubulin-Different-Phenotype (%): 4% and 1%
  Total Cell Count: 228 and 93
[2]
  Population Apoptotic (%): 82% and 100%
  Population Fragmented Nuclei (%): 22% and 15%
  Population Healthy Nuclei (%): 71% and 79%
  Population Hoechst High Intensity Objects (%): 0% and 1%
  Population Membrane Permeable-Phenotype (%): 5% and 2%
  Population Mitochondria Different-Phenotype (%): 0% and 3%
  Population Mitotic Cells (%): 17% and 0%
  Population Normal (%): 99% and 98%
  Population Pyknosed Nuclei (%): 6% and 4%
  Population Tubulin-Different-Phenotype (%): 2% and 4%
  Total Cell Count: 262 and 171
[3]
  Population Apoptotic (%): 84% and 73%
  Population Fragmented Nuclei (%): 29% and 22%
  Population Healthy Nuclei (%): 61% and 64%
  Population Hoechst High Intensity Objects (%): 2% and 4%
  Population Membrane Permeable-Phenotype (%): 7% and 2%
  Population Mitochondria Different-Phenotype (%): 6% and 2%
  Population Mitotic Cells (%): 15% and 26%
  Population Normal (%): 97% and 95%
  Population Pyknosed Nuclei (%): 9% and 13%
  Population Tubulin-Different-Phenotype (%): 4% and 0%
  Total Cell Count: 288 and 120
[4]
  Population Apoptotic (%): 94% and 84%
  Population Fragmented Nuclei (%): 18% and 12%
  Population Healthy Nuclei (%): 76% and 80%
  Population Hoechst High Intensity Objects (%): 0% and 2%
  Population Membrane Permeable-Phenotype (%): 7%
  Population Mitochondria Different-Phenotype (%): 2% and 5%
  Population Mitotic Cells (%): 5% and 15%
  Population Normal (%): 99% and 97%
  Population Pyknosed Nuclei (%): 5% and 6%
  Population Tubulin-Different-Phenotype (%): 3% and 5%
  Total Cell Count: 318 and 192
[5]
  Population Apoptotic (%): 86% and 78%
  Population Fragmented Nuclei (%): 23% and 22%
  Population Healthy Nuclei (%): 69% and 64%
  Population Hoechst High Intensity Objects (%): 3% and 6%
  Population Membrane Permeable-Phenotype (%): 5% and 7%
  Population Mitochondria Different-Phenotype (%): 2% and 5%
  Population Mitotic Cells (%): 13% and 21%
  Population Normal (%): 96% and 93%
  Population Pyknosed Nuclei (%): 7% and 12%
  Population Tubulin-Different-Phenotype (%): 4% and 6%
  Total Cell Count: 408 and 159
[6]
  Population Apoptotic (%): 93% and 94%
  Population Fragmented Nuclei (%): 18% and 15%
  Population Healthy Nuclei (%): 75% and 71%
  Population Hoechst High Intensity Objects (%): 1% and 3%
  Population Membrane Permeable-Phenotype (%): 4% and 8%
  Population Mitochondria Different-Phenotype (%): 2% and 1%
  Population Mitotic Cells (%): 6% and 5%
  Population Normal (%): 98% and 96%
  Population Pyknosed Nuclei (%): 6% and 13%
  Population Tubulin-Different-Phenotype (%): 2% and 4%
  Total Cell Count: 504 and 280

## FC(F)(F)c1ccccc1-c1cc(C(F)(F)F)c2[nH]c(C3=NOC4(CCCCC4)C3)nc2c1
[1]
  Population Apoptotic (%): 48.57% and 27.27%
  Population Fragmented Nuclei (%): 2.24% and 1.95%
  Population Healthy Nuclei (%): 87.96% and 83.77%
  Population Hoechst High Intensity Objects (%): 0%
  Population Membrane Permeable-Phenotype (%): 1.91% and 5.43%
  Population Mitochondria Different-Phenotype (%): 0.32% and 6.98%
  Population Mitotic Cells (%): 51.43% and 72.73%
  Population Normal (%): 100%
  Population Pyknosed Nuclei (%): 9.8% and 14.29%
  Population Tubulin-Different-Phenotype (%): 0.96% and 0%
  Total Cell Count: 357 and 154
[2]
  Population Apoptotic (%): 51.92% and 25%
  Population Fragmented Nuclei (%): 1.81% and 6.56%
  Population Healthy Nuclei (%): 82.53% and 69.4%
  Population Hoechst High Intensity Objects (%): 0%
  Population Membrane Permeable-Phenotype (%): 18.61% and 23.62%
  Population Mitotic Cells (%): 48.08% and 75%
  Population Normal (%): 100%
  Population Pyknosed Nuclei (%): 15.66% and 24.04%
  Population Tubulin-Different-Phenotype (%): 21.17% and 11.81%
  Total Cell Count: 332 and 183
[3]
  Population Apoptotic (%): 53.33% and 54.17%
  Population Fragmented Nuclei (%): 0.65% and 0%
  Population Healthy Nuclei (%): 89.61% and 86.59%
  Population Hoechst High Intensity Objects (%): 0%
  Population Membrane Permeable-Phenotype (%): 1.69% and 5.16%
  Population Mitochondria Different-Phenotype (%): 0.24% and 8.39%
  Population Mitotic Cells (%): 46.67% and 45.83%
  Population Normal (%): 100%
  Population Pyknosed Nuclei (%): 9.74% and 13.41%
  Population Tubulin-Different-Phenotype (%): 1.93% and 0.65%
  Total Cell Count: 462 and 179
[4]
  Population Apoptotic (%): 41.86% and 43.75%
  Population Fragmented Nuclei (%): 2.02% and 5.56%
  Population Healthy Nuclei (%): 76.26% and 70.2%
  Population Hoechst High Intensity Objects (%): 0%
  Population Mitotic Cells (%): 58.14% and 56.25%
  Population Normal (%): 100%
  Population Pyknosed Nuclei (%): 21.72% and 24.24%
  Population Tubulin-Different-Phenotype (%): 24.17% and 12.95%
  Total Cell Count: 396 and 198
[5]
  Population Apoptotic (%): 45.78% and 50%
  Population Fragmented Nuclei (%): 2.67% and 2.11%
  Population Healthy Nuclei (%): 87.27% and 85.96%
  Population Hoechst High Intensity Objects (%): 0.12% and 0%
  Population Membrane Permeable-Phenotype (%): 0.69% and 1.63%
  Population Mitochondria Different-Phenotype (%): 0.28% and 8.16%
  Population Mitotic Cells (%): 54.22% and 50%
  Population Normal (%): 99.88% and 100%
  Population Pyknosed Nuclei (%): 10.06% and 11.93%
  Population Tubulin-Different-Phenotype (%): 1.53% and 0.82%
  Total Cell Count: 826 and 285
[6]
  Population Apoptotic (%): 40.68% and 58.46%
  Population Fragmented Nuclei (%): 3.58% and 4.76%
  Population Healthy Nuclei (%): 78.04% and 69.44%
  Population Hoechst High Intensity Objects (%): 0%
  Population Mitotic Cells (%): 59.32% and 41.54%
  Population Normal (%): 100%
  Population Pyknosed Nuclei (%): 18.38% and 25.79%
  Population Tubulin-Different-Phenotype (%): 19.56% and 20.57%
  Total Cell Count: 642 and 252
